Sampled rows, rich in hits. Any-hit rate of the full collection: about 2.5%.
SENP1 FRET inh: blocks the human SENP1 SUMO protease catalytic domain. AID 624204. Q9P0U3. hit rate 0.21% among 360,000. recombinant SENP1 catalytic domain, CyPet-SUMO1-YPet FRET cleavage. inhibition, % at 10 µM;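 active = inhibition at least 30% at 10 µM, raw YFP signal under a set limit, fluorescence ratio 0.5 to 1.5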;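 note: 0% = enzyme with DMSO and 100% = no enzyme wells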
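Material: hSENP1 catalytic domain, recombinant; medium: Tris pH 8 with BME, BSA, NP40 and catalase; compound: single concentration of 10 µM compound, 0.5% DMSO final; technique: FRET read of cyan and yellow fluorescence; timing: 50 min enzyme reaction, room temperature, light-protected; reagent: SFCypet-SUMO1-SFYpet substrate at 25 nM; control set: no-enzyme low, enzyme-DMSO high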
SENP7 inh: SENP7 protease inhibition | Q9BQF6 | recombinant SENP7, Z-RLRGG-aminoluciferin luminescence, 40 min | inhibition, % at 5 µM | hit rate 1.5% among 330,000;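 active = inhibition above about 50% at the single test dose, limit read from the data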;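 note: plate controls were DMSO with enzyme for no effect and no enzyme buffer wells for full effect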
SENP6 block: inhibitors of human SENP6 protease; AID 2599; hit rate 1.8% among 330,000; Recombinant SENP6 catalytic domain, aminoluciferin luminescence; Q9GZR1; inhibition, % at 10 µM;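 active = inhibition above about 50% at the single tested dose, limit read from the data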;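 note: plate controls were DMSO wells with enzyme for no effect and DMSO wells lacking enzyme for full effect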
Target sequence (Q9GZR1 628-1112 limits assumed): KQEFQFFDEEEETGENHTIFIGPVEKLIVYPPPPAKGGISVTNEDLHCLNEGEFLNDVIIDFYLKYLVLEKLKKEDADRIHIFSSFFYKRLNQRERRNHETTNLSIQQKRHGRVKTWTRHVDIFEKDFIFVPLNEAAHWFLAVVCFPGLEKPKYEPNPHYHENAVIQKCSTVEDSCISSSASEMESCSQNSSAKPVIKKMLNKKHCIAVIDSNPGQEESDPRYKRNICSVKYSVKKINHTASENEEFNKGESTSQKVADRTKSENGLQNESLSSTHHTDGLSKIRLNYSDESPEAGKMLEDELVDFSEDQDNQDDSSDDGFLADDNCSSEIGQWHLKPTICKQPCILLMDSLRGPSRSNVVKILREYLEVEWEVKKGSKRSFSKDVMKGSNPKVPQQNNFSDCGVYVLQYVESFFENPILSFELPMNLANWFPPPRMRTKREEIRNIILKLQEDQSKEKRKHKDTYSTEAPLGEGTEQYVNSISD
SENP8 block-1: inhibitors of human SENP8 protease. purified SENP8, Z-RLRGG-aminoluciferin cleavage, luminescence. inhibition, % at 10 µM. hit rate 1.2% among 330,000; in the data active = inhibition above about 50%
SENP8 block-2: blocks human SENP8 cleavage of Nedd8 substrate | Q96LD8 | recombinant SENP8, Nedd8 substrate fluorescence | inhibition, % at 20 µM | hit rate 0.64% among 360,000; in the data active = inhibition mostly above about 40%, no sharp cut-off; inactive = mostly below about 27%
Active calls of the source: *.

How did O=C(COc1cc(Cl)c(Cl)cc1Cl)Nc1cccc(O)c1 do in these assays?
SENP1 FRET inh: 1; SENP7 inh: 63*; SENP6 block: 48; SENP8 block-1: 21; SENP8 block-2: 22

Results for CC(C)(C)c1ccc(-c2ccc3c(c2)S(=O)(=O)c2ccccc2C3=O)cc1 ?
SENP1 FRET inh: -1; SENP7 inh: 7; SENP6 block: -3; SENP8 block-1: -14; SENP8 block-2: -27

Results for Clc1c(CSc2nc3ccccc3o2)nc2sccn12 ?
SENP1 FRET inh: -2; SENP7 inh: 22; SENP6 block: 42; SENP8 block-1: 26; SENP8 block-2: 11

How did O=C(NC1CCOC1=O)c1ccccc1 (stereo not drawn) do in these assays?
SENP1 FRET inh: 0; SENP8 block-2: 3

What do the screens show for `COC(=O)c1[nH]c2cccc(Cl)c2c1NC(=O)CN1CCCCC1C` (stereo not drawn)?
SENP1 FRET inh: -2; SENP7 inh: 5; SENP6 block: -34; SENP8 block-1: 5; SENP8 block-2: -47

How did COc1cccc(N=Nc2c(N)[nH]n3c(=O)cc(-c4ccccc4)nc23)c1 do in these assays?
SENP1 FRET inh: 1; SENP7 inh: 12; SENP6 block: 23; SENP8 block-1: 16; SENP8 block-2: 65*

How did C/C(=N\OC(=O)c1ccc(F)cc1)c1sc(-c2ccc(Cl)cc2)nc1C do in these assays?
SENP1 FRET inh: 0; SENP7 inh: 3; SENP6 block: -20; SENP8 block-1: -1; SENP8 block-2: -413

What do the screens show for `Oc1c(C=Nc2cccc3cccnc23)sc2ccccc12`?
SENP7 inh: 74*; SENP6 block: 92*; SENP8 block-1: 87*

What do the screens show for `CCCC(=Nc1ccccc1)C1=C(O)C(C(=O)OC)C(C)(C)CC1=O` (stereo not drawn)?
SENP1 FRET inh: 6; SENP7 inh: 2; SENP6 block: -22; SENP8 block-1: -7; SENP8 block-2: 12

How did CCN1/C(=C\C=C(C(C)=O)C(C)=O)Sc2ccccc21 do in these assays?
SENP1 FRET inh: -25; SENP7 inh: -6; SENP6 block: -1; SENP8 block-1: -4; SENP8 block-2: -4

How did O=C(COC(=O)c1ccc(F)c(S(=O)(=O)N2CCCCC2)c1)NCc1ccc(F)cc1 do in these assays?
SENP1 FRET inh: 2; SENP7 inh: -8; SENP6 block: -2; SENP8 block-1: -7; SENP8 block-2: 6

How did CCOc1cc(C(c2c(C)[nH][nH]c2=O)c2c(C)[nH][nH]c2=O)ccc1OCc1ccc([N+](=O)[O-])cc1 do in these assays?
SENP1 FRET inh: 2; SENP7 inh: 9; SENP6 block: 7; SENP8 block-1: -1; SENP8 block-2: 37*

What do the screens show for `CCN(CC)c1ccc2nc3ccc(N)cc3[n+](-c3ccccc3)c2c1`?
SENP1 FRET inh: 32; SENP7 inh: 17; SENP6 block: 32; SENP8 block-1: 36; SENP8 block-2: 39*

Results for CCCCCNC(=O)c1ccc2c(=O)[nH]c3c(C(=O)NCC4CCCO4)sc(=S)n3c2c1 (stereo not drawn) ?
SENP1 FRET inh: 52*; SENP7 inh: 2; SENP6 block: 13; SENP8 block-1: 28; SENP8 block-2: 30

Results for CC1CCc2c(sc3ncn(CC(=O)N=Nc4c(O)[nH]c5ccccc45)c(=O)c23)C1 (stereo not drawn) ?
SENP1 FRET inh: 3; SENP7 inh: 11; SENP6 block: -12; SENP8 block-1: -8; SENP8 block-2: 44*

What do the screens show for `CN(C)c1ccc(/C=N/N=C2/NC(=O)/C(=C/c3ccc([N+](=O)[O-])cc3)S2)cc1`?
SENP1 FRET inh: 40; SENP7 inh: 34; SENP6 block: 69*; SENP8 block-1: 36; SENP8 block-2: 4

What do the screens show for `COc1ccc(/C(N)=N/OC(=O)Cc2cccs2)cc1OC`?
SENP1 FRET inh: -1; SENP7 inh: -1; SENP6 block: -1; SENP8 block-1: -10; SENP8 block-2: 11

How did Cc1ccc2nc(-c3ccc(NC(=O)CCN4C(=O)c5ccccc5C4=O)cc3)sc2c1 do in these assays?
SENP1 FRET inh: -19; SENP7 inh: -4; SENP6 block: 74*; SENP8 block-1: 51*; SENP8 block-2: -377

What do the screens show for `O=c1[nH]c(CSc2nnc3ccccn23)nc2cc(C(F)(F)F)ccc12`?
SENP7 inh: -8; SENP6 block: 3; SENP8 block-1: -2

How did O=[N+]([O-])c1ccc(/C=N/n2c(CO)nc3ccccc32)s1 do in these assays?
SENP1 FRET inh: 58; SENP7 inh: 28; SENP6 block: 27; SENP8 block-1: 5; SENP8 block-2: 53*

How did O=S1(=O)CCS(=O)(=O)C1c1ccccc1 do in these assays?
SENP1 FRET inh: 2; SENP7 inh: 7; SENP6 block: 5; SENP8 block-1: 0; SENP8 block-2: 22

What do the screens show for `O=C(CCNC(=O)c1ccccc1Cl)NCCC1=CCCCC1`?
SENP1 FRET inh: 1; SENP7 inh: -3; SENP6 block: -10; SENP8 block-1: -6; SENP8 block-2: 6

High-throughput results as filed in PubChem BioAssay.
